Rows were chosen to be rich in hits. Some 2% of all compounds tested hit in one or more screens of this group.
Jurkat tox 60K = cytotoxicity toward Jurkat T cells, primary screen, cytotoxicity control, cell-based, Jurkat E6.1, 60K MLSMR library; Jurkat E6.1 viability, ATP luminescence, 48 h; inhibition, % at 4 µM; 1.2% of 56,000 active; AID 463, 2006;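 active means inhibition above the mean inhibition of all tested compounds plus 3 SD, cut at about 28% in these data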
HEK293 NFkB inh = inhibitors of PMA/ionomycin-induced NF-kB reporter, primary screen, antigen receptor NF-kB inhibitor project, cell-based, HEK-293 luciferase reporter, luminescence. HEK-293 NF-kB luciferase reporter. inhibition, % at 3 µM. 0.21% of 62,000 active;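 active means inhibition above the mean of all tested compounds plus 3 SD, cut at about 40% in these data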
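System – HEK-293 cells with stable firefly luciferase reporter driven by four HIV NF-kB elements · Doses – one dose, 3 µM · Schedule – 1 h compound pre-incubation, 16 h PMA/ionomycin at 37 °C · Technique – luminescence from luciferase substrate reagent · Measure – percent inhibition normalized per plate to DMSO and reference-inhibitor controls · Replicates – tested once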
Her2 expr inh = inhibitors of Her2 protein expression, primary screen, SKBR-3 cells, AlphaScreen, 66K library | Receptor tyrosine-protein kinase erbB-2 (Homo sapiens), P04626 | 0.69% of 65,000 active | SKBR-3 HER2 protein level, 18-24 h; active compounds read low | HER2 level % of control, % at 10 µM;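 active means HER2 level under 5% of the carrier-only control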;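 further: lower value means stronger loss of Her2 protein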
Target sequence (P04626 whole entry, looked up): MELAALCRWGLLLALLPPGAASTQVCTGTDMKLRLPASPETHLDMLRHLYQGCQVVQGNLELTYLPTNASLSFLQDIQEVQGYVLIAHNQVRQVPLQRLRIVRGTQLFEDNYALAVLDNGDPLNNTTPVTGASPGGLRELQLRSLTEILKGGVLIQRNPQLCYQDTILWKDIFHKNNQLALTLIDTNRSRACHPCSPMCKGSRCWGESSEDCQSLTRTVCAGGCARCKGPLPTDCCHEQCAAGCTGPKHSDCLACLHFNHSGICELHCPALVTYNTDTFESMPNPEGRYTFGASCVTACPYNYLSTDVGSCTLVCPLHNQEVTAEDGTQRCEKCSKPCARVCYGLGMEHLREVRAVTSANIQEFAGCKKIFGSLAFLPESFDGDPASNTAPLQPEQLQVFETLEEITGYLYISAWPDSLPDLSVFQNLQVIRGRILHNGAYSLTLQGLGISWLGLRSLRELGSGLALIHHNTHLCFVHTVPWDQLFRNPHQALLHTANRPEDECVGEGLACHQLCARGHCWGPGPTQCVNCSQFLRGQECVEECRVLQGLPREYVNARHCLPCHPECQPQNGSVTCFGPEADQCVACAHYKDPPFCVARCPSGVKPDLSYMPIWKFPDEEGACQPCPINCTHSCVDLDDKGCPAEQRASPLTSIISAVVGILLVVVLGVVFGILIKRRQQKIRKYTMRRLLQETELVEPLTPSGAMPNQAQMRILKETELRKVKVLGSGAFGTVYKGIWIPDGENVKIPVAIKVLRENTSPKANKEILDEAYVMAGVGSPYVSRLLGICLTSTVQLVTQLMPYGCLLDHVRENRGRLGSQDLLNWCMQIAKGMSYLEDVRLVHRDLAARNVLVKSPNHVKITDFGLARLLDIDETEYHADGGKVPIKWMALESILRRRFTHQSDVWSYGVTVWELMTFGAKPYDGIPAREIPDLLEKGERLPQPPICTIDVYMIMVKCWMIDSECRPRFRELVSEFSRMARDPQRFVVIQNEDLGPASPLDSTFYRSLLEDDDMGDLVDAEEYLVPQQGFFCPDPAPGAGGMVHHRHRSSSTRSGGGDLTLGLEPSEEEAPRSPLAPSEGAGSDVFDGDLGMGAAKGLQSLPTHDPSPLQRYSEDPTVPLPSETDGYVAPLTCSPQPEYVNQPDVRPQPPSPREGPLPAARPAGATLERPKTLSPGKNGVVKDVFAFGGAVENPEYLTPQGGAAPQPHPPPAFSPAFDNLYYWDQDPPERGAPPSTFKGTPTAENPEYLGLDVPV
SK-BR-3 tox 24h = SK-BR-3 proliferation inhibitors, primary screen, cell-based, human, 24 h. AID 847, 2007. 0.47% of 41,000 active. SK-BR-3 viability, CellTiter-Glo ATP luminescence; active compounds read low. viability, % at 10 µM;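 active means viability at or below the median of all test compounds minus 3 SD, in both replicates if run twice, cut at about 45% in these data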
Numbers stand for hits; - = inactive; ? = inconclusive; . = no result shown.

SMILES	Jurkat tox 60K	HEK293 NFkB inh	Her2 expr inh	SK-BR-3 tox 24h
CC(C)OCCCN1C(=O)c2[nH]nc(-c3ccccc3O)c2C1c1cccc(Cl)c1 (stereo unspecified)	-	-	-	-
O=C(NCC(c1cccs1)N1CCOCC1)c1ccc(Cl)s1 (stereo unspecified)	95.0	-	-	.
Cn1nnnc1Sc1nc(-c2cccnc2)nc2ccccc12	-	-	-13	.
N#CCC(=O)Nc1ncn(Cc2ccccc2Cl)n1	-	-	-	-
COc1ccc(OC)c(Nc2cc(C)nc3nc(C)nn23)c1	-	-	-	.
Cc1ccc(Nc2cc(C)nn2-c2nc(C)cc(=O)[nH]2)cc1	94	68	-	-
CCOC(=O)Nc1cc(=O)c2ccccc2o1	90	-	-	.
COc1ccc(-n2c(Cn3c(=O)sc4ccccc43)nnc2SCC(=O)N2CCOCC2)cc1	-	-	-17	.
CN(C)S(=O)(=O)N1CCN(S(=O)(=O)c2ccc(F)cc2)CC1	-	-	-	-
O=c1c2ccccc2nnn1CSc1nnc(-c2cccs2)n1Cc1ccccc1	28	-	-	.
CC1CN(c2nc3ccccc3nc2C(C#N)C(=O)NCc2ccc3c(c2)OCO3)CC(C)O1 (stereo unspecified)	-	-	-	-
CC(=O)c1ccc(-c2nc3c4ccccc4ccn3c2C(C)=O)o1	-	88.7	-	.
Cc1cc(=O)oc2cc(OCC(=O)N3c4ccccc4CC3C)ccc12 (stereo unspecified)	72.0	-	-	-
Cc1cccc(N2CCN(C(=O)c3ccc(Cl)c(S(=O)(=O)NCc4ccco4)c3)CC2)c1C	83.9	-	-	.
Cc1nnc(SCCn2c(N3CCN(c4ccccc4)CC3)nc3c2c(=O)n(C)c(=O)n3C)s1	-	-	-	.
O=C(Nc1ccc(N2CCCCC2)c(Cl)c1)c1cccnc1	32.9	-	-	.
COc1ccc(-c2cc(N)n(S(=O)(=O)c3c(F)c(F)c(F)c(F)c3F)n2)cc1OC	88.2	-	-12.7	.
OC1(c2cccc(C(F)(F)F)c2)CCN(c2ncnc3c2[nH]c2ccc(F)cc23)CC1	52.8	-	-	-
Cc1cc(-c2ccccc2)c(C#N)c(N)n1	.	.	-	-
CCOC(=O)c1c(C)c(C(=O)Nc2cc(OC)ccc2OC)c(C)n1CC	35.2	-	-	.
CS(=O)c1nc(-c2ccc(Br)cc2)cc(-c2ccccc2)c1C#N (stereo unspecified)	100.1	-	-21.9	?
Cc1cc(C(=O)CSc2nnc(-c3cccs3)n2Cc2ccccc2)c(C)n1C	-	-	-	.
CS(=O)(=O)N1CCc2cc(-c3csc(NC(=O)Cc4cccs4)n3)ccc21	69.7	-	-	-
CCOc1ccc(N(CC(=O)NC(C)(C)C)C(=O)c2ccco2)cc1	-	-	-	-
Cn1c(=O)cc(OCCCC(=O)N2CCN(c3ccccc3)CC2)c2ccccc21	-	-	-	.
SMILES	Jurkat tox 60K	HEK293 NFkB inh	Her2 expr inh	SK-BR-3 tox 24h
Cc1cc(C)c(S(=O)(=O)Nc2ccc[nH]c2=O)c(C)c1	-	-	-	-
COC(=O)c1cc2sccc2n1CC(=O)Nc1cccc(SC)c1	-	-	-	.
Cc1ccc(C(=O)Nc2cnc3sc(C)nn3c2=O)cc1	-	-	-	-
COCCOC(=O)c1[nH]c2c(c1C)C(=O)CC(c1ccco1)C2 (stereo unspecified)	92.0	-	-	.
CCCn1c(-c2ccc(OC)cc2)nc2ccccc21	-	-	-	-
Cc1cc2c(nn1)CCc1nonc1-2	-	-	-	.
COc1ccc2cc(CCNC(=O)C3CCCC3)c(=O)[nH]c2c1	-	-	-	.
COc1cc(C(=O)NCCC(=O)NCCCN2CCCCC2)cc(OC)c1OC	-	-	-	.
Cc1ccc(S(=O)(=O)Nc2cccc3ncccc23)s1	30.7	-	-5.5	.
CC(=O)Nc1cccc(NC(=O)c2c(-c3ccccc3Cl)noc2C)c1	-	-	-18.9	.
CCCCOc1ccc(NC2=NC3(CCCC3)N=C(N)N2)cc1	-	-	-	-
CCCCCNC(=O)c1c(N)n(/N=C/c2ccco2)c2nc3ccccc3nc12	.	.	-	-
Cc1c(C(=O)OCCOC(C)C)[nH]c2c1C(=O)CC(c1ccco1)C2 (stereo unspecified)	100.3	48.2	-	.
O=C(CSc1nnc(Cn2nnc3ccccc32)o1)N(Cc1ccc(F)cc1)c1ccccc1	97.8	-	-	-
Cc1c(C(=O)OCc2ccccc2)[nH]c2c1C(=O)CC(c1ccco1)C2 (stereo unspecified)	98.0	-	-	.
CN(C)CCCN1C(=O)C(=O)/C(=C(/O)c2ccc(S(=O)(=O)N(C)C)cc2)C1c1ccncc1 (stereo unspecified)	-	-	-	.
Cn1c(=O)[nH]c(=O)c2c1ncn2CCN1CCOCC1	-	-	-	-
Cc1ccc(-n2ncc3c(NCc4ccco4)ncnc32)c(C)c1	-	-	-	.
Cc1ccc2[nH]c3c(NCc4ccco4)ncnc3c2c1	36.9	-	-	-
CCN(CC(=O)NC1CCCC1)S(=O)(=O)c1ccc(C)cc1	-	-	-	.
COc1cc(CC(NC(C)=O)C(=O)NC2CCN(c3nc(C)cc(C)c3C#N)CC2)cc(OC)c1 (stereo unspecified)	-	56	-	-
OCCN1CCN(C(c2cccs2)c2ccc3cccnc3c2O)CC1 (stereo unspecified)	53	-	-	-
O=c1nc2n(c3sc4c(c13)CCC4)Cc1ccccc1-2	.	-	-	-
Cc1cc(C)n(CCCNC(=O)c2ccc(S(=O)(=O)NCc3ccco3)cc2)n1	-	-	-	.
C=CCn1c(=O)c2ccccc2n2c(SCc3cc(=O)n4ccsc4n3)nnc12	-	-	-14.8	.
SMILES	Jurkat tox 60K	HEK293 NFkB inh	Her2 expr inh	SK-BR-3 tox 24h
Cc1nn(-c2ccccc2)c(C)c1C(=O)OCC(=O)c1c(N)n(CC(C)C)c(=O)n(C)c1=O	38	-	-	.
CCOC(=O)c1[nH]c2c(c1C)C(=O)CC(c1ccco1)C2 (stereo unspecified)	99.8	41.3	-	.
CC1CN(c2oc(COc3ccc(Cl)cc3Cl)nc2C#N)CC(C)O1 (stereo unspecified)	-	-	-19	.
c1ccc(CCNc2ncnc3nc[nH]c23)cc1	-	-	-	-
O=C(COc1ccccc1)NCC(c1cccs1)N1CCOCC1 (stereo unspecified)	.	-	-	.
COc1ccccc1NC(=O)N(Cc1ccco1)Cc1cc2ccc(C)c(C)c2[nH]c1=O	79.5	-	-	-
O=C(Oc1ccc2c(c1)OCO2)c1cc2c(s1)CCC2	43.0	-	-7.5	.
COc1ccc(C(=O)c2ccc(N3CCOCC3)cc2)c(OC)c1	.	.	-	-
Fc1ccc2[nH]c3c(N4CCN(c5ccccc5)CC4)ncnc3c2c1	.	.	-	-
O=C(Cn1cccc1C(=O)c1ccccc1)NCc1ccccn1	-	-	-	.
COCCn1c(Cc2ccccc2)nnc1SCC(=O)N(C)C	-	-	-19	-
CC(C)(C)c1ccc(-c2noc(CCC(N)=O)n2)cc1	-	86	-	-
COc1ccc(-n2nnnc2SCC(=O)c2cccc(OC)c2)cc1	-	-	-	-

High-throughput results: PubChem BioAssay, several laboratories
